Eleven molecules from ChEMBL document CHEMBL1134528, “Heterocycle-containing retinoids. Discovery of a novel isoxazole arotinoid possessing potent apoptotic activity in multidrug and drug-induced apoptosis-resistant cells” (J Med Chem, 2001) can be followed below.

Test [1] concerns HL-60. As to the kind of experiment: Effect on monocyte associated antigen CD14 expression in differentiating HL-60 cells. In kind it is functional, Homo sapiens. The method, boiled down:
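HL60 cells (2 × 10^5) exposed to each retinoid for 6 days; differentiation scored by May Grunwald-Giemsa-stained cytospin morphology and two-colour direct immunofluorescence flow cytometry with FITC anti-human CD14 and PE anti-human CD11c mouse monoclonals, isotype antibodies as negative controls; value is % antigen-positive cells. Growth in RPMI 1640, 10% FCS, 37 °C, 5% CO2.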

Test [2] has as its system SW 962. As to the kind of experiment: Potency against beta RARE transactivation in SW962 cells. In kind it is functional, Homo sapiens. The method, boiled down: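 Stably transfected SW962 RARE-tk-CAT reporter line treated 24 h with 10^-9 to 10^-5 M compound in DMSO, DMSO vehicle control; CAT protein by ELISA normalised to extract protein, triplicate treatments averaged to give fold RARE induction; EC50, the concentration for half-maximal activation, read from dose–response curves.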

Test [3] concerns SW 962. The experiment in a line: (§1) Percentage efficacy for Beta RARE transactivation in SW962 cells. More on the design: concentration or dose not given beside the values. In kind it is functional, Homo sapiens. The method, boiled down:
(§2)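 SW962 vulvar carcinoma cells (L15 medium, 10% FBS with <8 nM vitamin A) stably carrying RARE-tk-CAT reporter with endogenous receptors, treated 24 h in DMSO; CAT measured by ELISA, normalised to protein, triplicates; fold induction vs DMSO control. Efficacy = fold induction at highest concentration (10 µM) divided by that of 10 µM 9-cis-RA, ×100.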

In test [4] the test system is HL-60. The experiment in a line: In vitro inhibition of HL60 cell proliferation. In kind it is functional, cell-based. Particulars: Homo sapiens.
Test [5] deals with HL-60. As to the kind of experiment: In vitro apoptotic activity in HL60 cells. In kind it is functional, cell-based. To be noted: Homo sapiens. The method, boiled down:
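HL60 cells (2 × 10^5 per well, RPMI 1640 + 10% FCS) given increasing drug concentrations for 48 h; apoptosis scored morphologically under fluorescence microscopy after acridine orange/ethidium bromide labelling (chromatin condensation, apoptotic bodies), also by propidium iodide hypotonic-citrate flow cytometry as pre-G0G1 events; AC50 = concentration giving apoptosis in 50% of cells.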

For test [6], the system named is HuT78. As to the kind of experiment: Inhibition of retinoic acid resistant HUT78 cell proliferation. Particulars: Homo sapiens. In kind it is functional, cell-based. Summed up: (§3)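 Cells at 2 × 10^5 per well in 1 mL complete medium were exposed to increasing concentrations of each drug for 48 h. Viable cells were counted on a hemocytometer with trypan blue exclusion and expressed as percent of control proliferation. IC50 is the concentration giving 50% growth inhibition.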

Test [7] relates to HuT78. As to the kind of experiment: Apoptotic activity in retinoic acid resistant HUT78 cell lines. The format is functional, cell-based. To be noted: Homo sapiens. The method, boiled down:
(§4)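 Cells were exposed to increasing drug concentrations for 48 h. Apoptosis was scored by fluorescence microscopy after acridine orange/ethidium bromide staining, with chromatin condensation and apoptotic bodies marking apoptotic cells and uniform ethidium staining marking necrosis. AC50 is the concentration inducing apoptosis in 50% of cells.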

In test [8] the test system is HL-60. As to the kind of experiment: Inhibition of retinoic acid resistant HL60R cell proliferation. In kind it is functional, cell-based. Particulars: Homo sapiens. Summed up:
as §3

The test system of test [9] is HL-60. As to the kind of experiment: Apoptotic activity in retinoic acid resistant HL60R cells. In kind it is functional, cell-based. To be noted: Homo sapiens. Summed up: as §4
Test [10] deals with K562. The experiment in a line: Inhibition of retinoic acid resistant K562 cell proliferation. To be noted: Homo sapiens. The format is functional, cell-based. The method, boiled down:
as §3

For test [11], the system named is K562. As to the kind of experiment: Apoptotic activity in retinoic acid resistant K562 cells. The format is functional, cell-based. Particulars: Homo sapiens. Summed up:
as §4

The test system of test [12] is SW 962. The description is as §1. The format is functional, Homo sapiens. The method, boiled down: as §2

For orientation: IC50 means the point on the concentration scale where inhibition reaches its midpoint. The term AC50 denotes the concentration giving half of the maximal activity seen. In the case of `CC1(C)CCC(C)(C)c2cc(C3=NOC(c4ccc(C(=O)O)cc4)C3)ccc21` (configuration not stated), the Activity in [1] is 42.8%. This molecule had a Potency in [2] of 2.86 µM. For the same molecule, in [3], the Efficacy is on record as 46.5%. For the same molecule, in [4], the IC50 was 68 µM. Further, the half-maximal activity concentration (AC50) in test [5] is more than 100 µM.

Take `CC1(C)CCC(C)(C)c2cc(-c3cc(-c4ccc(C(=O)O)cc4)no3)ccc21`: the IC50 in test [6] came out at 0.8 µM; in [8], 1.4 µM; in [4], 1 µM; in test [10] it was 2.3 µM. Also, the Potency in [2] was determined as 10 µM. Further, the AC50 in test [7] amounted to 1.5 µM; in [9] it was 4.2 µM; in [5], 5 µM; in test [11] it was 4.8 µM. The molecule also yielded an Efficacy in test [3] of 97.6%.

With `CC1(C)CCC(C)(C)c2cc(C3CC(c4ccc(C(=O)O)cc4)=NO3)ccc21` (configuration not stated), the Activity in test [1] turned out to be 32.5%. For the same molecule, the Potency in test [2] turned out to be 0.961 µM. In test [3], this molecule yielded an Efficacy of 26.3%. In test [4], this molecule registered an IC50 of 75 µM. This molecule also returned an AC50 in test [5] of more than 100 µM.

For the molecule `CC1(C)CCC(C)(C)c2cc(CNc3ccc(C(=O)O)cc3)ccc21`, in [2], the Potency came out at 0.671 µM. This molecule displayed an Efficacy in [3] of 64.5%. Moreover, the half-maximal inhibitory concentration (IC50) in test [4] was 40 µM. Moreover, the AC50 in test [5] is 70 µM.

In the case of `CC1(C)CCC(C)(C)c2cc(CNc3ccccc3C(=O)O)ccc21`, in test [4], inhibition was half-maximal at 49 µM (IC50). In addition, the activity in test [5] was half-maximal at 88 µM (AC50).

The molecule `CC1(C)CCC(C)(C)c2cc(COc3ccc(C(=O)O)cc3)ccc21` returned an IC50 in test [4] of more than 100 µM. This molecule also gave a concentration at half-maximal activity (AC50) in test [5] of more than 100 µM.

As for `CC1(C)CCC(C)(C)c2cc(CNc3cccc(C(=O)O)c3)ccc21`, the concentration for half-maximal inhibition (IC50) in test [4] is 60 µM. Moreover, in [5], the AC50 is 99 µM.

In test [4], `CN(Cc1ccc2c(c1)C(C)(C)CCC2(C)C)c1ccc(C(=O)O)cc1` displayed an IC50 of 58 µM. Besides, the AC50 in [5] came to 95 µM.

Molecule `CC1(C)CCC(C)(C)c2cc(-c3cc(-c4ccc(C(=O)O)cc4)on3)ccc21` returned an Activity in test [1] of 38.6%. Besides, in [2], the Potency came to 0.129 µM. Further, the Efficacy in [3] is recorded as 48%. The IC50 in test [4] came out at 80 µM. This molecule returned an AC50 in [5] of more than 100 µM.

`CC1=C(/C=C/C(C)=C\C=C\C(C)=C\C(=O)O)C(C)(C)CCC1` [ALITRETINOIN] came in with an Efficacy in test [12] of 100%. Also, in test [2], the Potency came to 0.0169 µM.

As for `CC1=C(/C=C/C(C)=C/C=C/C(C)=C/C(=O)O)C(C)(C)CCC1` [TRETINOIN], in [1], the Activity is 0%. The molecule further came in with a half-inhibitory concentration (IC50) in [4] of 18 µM. The same molecule had an AC50 in test [5] of more than 100 µM.
